# Laboratory results reported in article PMC3859345 (Science translational medicine, 2013).
# “Also recorded” adds a separate entry of the source. Where no end group is shown, it is not given here. The star is where a group is joined. FITC = O=C1OC2(c3ccc(O)cc3Oc3cc(O)ccc32)c2ccc(NC(=S)*)cc21; Ahx = NCCCCCC(=O)O
# Key:
# [1] = system: adenocarcinoma cells; experiment: Flow cytometry, adenocarcinoma cells; format: binding, human; settings: for mean intensity of controls lower than that for ASY*-FITC: flow cytometry, relative to ASY*-FITC
# Method in brief: (§1)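 Adenocarcinoma and non-neoplastic Q-hTERT cells, grown as adherent monolayers at 37°C, 5% CO2, incubated with FITC-labelled peptide, with FITC-labelled control peptides (including a scrambled sequence), or left unstained. Mean fluorescence intensity measured by flow cytometry.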
# [2] = system: Q-hTERT cells; experiment: Flow cytometry, Q-hTERT cells; format: binding, human
# Method in brief: as §1
# [3] = system: H460, FLO1, OE33, and OE19 adenocarcinoma cells; experiment: Confocal fluorescence microscopy, control peptides; format: binding, human; settings: compared with ASY*-FITC
# [4] = system: ovarian cancer; settings: topical administration, mouse model of ovarian cancer; cited from earlier work
# [5] = Fluorescence emission spectra; format: physicochemical; settings: 100 μM in PBS, 471 nm excitation
# [6] = Stability testing of lyophilized powder; format: physicochemical; settings: −20°C
# Method in brief: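 GMP-synthesized FITC-peptide aliquoted into amber vials crimp-sealed with septa and stored at −20°C. Monitored by appearance (colour), HPLC and mass spectrometry over 3 years.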
# [7] = system: H460 cells; experiment: Binding affinity; design: species or system human; settings: read-out: apparent dissociation constant (kd); ASY*-FITC to H460 cells; averages from 3 independent experiments; least squares fit
# Method in brief: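 Human H460 lung adenocarcinoma cells were grown as adherent monolayers in DMEM with 10% FBS and 100 U/ml penicillin/streptomycin at 37°C, 5% CO2. They were incubated with FITC-labeled test peptide, and the apparent dissociation constant was derived from cell-bound fluorescence. Values are averages of 3 independent experiments.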
# [8] = system: H460 cells; experiment: Binding kinetics; design: species or system human; settings: ASY*-FITC to H460 cells; least squares fit
# Method in brief: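 H460 lung adenocarcinoma cells grown as adherent monolayers in DMEM with 10% FBS and 100 U/ml penicillin/streptomycin at 37°C, 5% CO2. Association time constant k determined for FITC-labelled peptide binding to these cells.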
# [9] = system: H460 adenocarcinoma cells; experiment: Confocal fluorescence microscopy, H460; format: binding, human
# Method in brief: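 Adherent H460 cultures (DMEM, 10% FBS, P/S, 37°C, 5% CO2) were incubated with FITC-labeled test peptide and examined by confocal fluorescence microscopy for plasma-membrane labeling. Non-neoplastic Q-hTERT Barrett's cells, grown in keratinocyte serum-free medium with 50 μg/ml bovine pituitary extract and 0.005 μg/ml EGF, were the control line.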
# [10] = system: FLO1 adenocarcinoma cells; experiment: Confocal fluorescence microscopy, FLO1; format: binding, human
# Method in brief: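 FLO1 esophageal adenocarcinoma cells cultured as adherent monolayers in DMEM with 10% FBS, penicillin/streptomycin and 5 μg/ml plasmocin at 37°C, 5% CO2. Plasma-membrane binding of FITC-labelled peptide assessed by confocal fluorescence microscopy.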
# [11] = system: OE33 adenocarcinoma cells; experiment: Confocal fluorescence microscopy, OE33; format: binding, human
# Method in brief: (§2)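 Adherent OE19 and OE33 esophageal carcinoma monolayers maintained at 37°C, 5% CO2 in RPMI-1640 with 10% FBS, penicillin/streptomycin and 5 μg/ml plasmocin. FITC-labelled peptide binding to the plasma membrane examined by confocal fluorescence microscopy.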
# [12] = system: OE19 adenocarcinoma cells; experiment: Confocal fluorescence microscopy, OE19; format: binding, human
# Method in brief: as §2
# [13] = system: Q-hTERT cells; experiment: Confocal fluorescence microscopy, Q-hTERT; format: binding, human; settings: Q-hTERT BE cells
# Method in brief: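 Non-neoplastic Q-hTERT Barrett's cells kept in keratinocyte serum-free medium with 50 μg/ml bovine pituitary extract, 0.005 μg/ml recombinant human EGF and penicillin/streptomycin, as adherent monolayers at 37°C, 5% CO2. Binding of FITC-labelled peptide checked by confocal fluorescence microscopy.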
# [14] = system: human esophageal mucosa (squamous, BE, HGD, EAC); experiment: Ex vivo fluorescence stereomicroscopy of resected esophageal specimens; format: binding; settings: 1 mm^2 regions, 12 EMR specimens
# [15] = system: Barrett's neoplasia (HGD/EAC); experiment: Confocal endomicroscopy in vivo after topical peptide administration; design: species or system human
# [16] = system: human subjects; settings: in vivo
# [17] = system: human subjects; experiment: Peptide safety in humans
# [18] = system: H460 cells; experiment: Competitive binding with ASY*-FITC on H460 cells; design: species or system human; settings: unlabeled competitor 100 to 1000 μM (GGG* control at concentrations up to 1000 μM, P>0.05, unpaired t-test)
# [19] = system: human H460 adenocarcinoma cells; experiment: Phage display biopanning, phage count / pfu binding to H460 cells; settings: pfu counts
compound,measurement,setting,value
AADYYSN-GGGSK-FITC,mean intensity of controls lower than that for ASY*-FITC,[1],< 3 fold
same,difference between ASY*-FITC and control peptides on binding to Q-hTERT cells,[2],No difference
same,fluorescence signal of control peptides,[3],Significantly less signal
{FITC-Ahx}-ASYNYDA,mean intensity of controls lower than that for ASY*-FITC,[1],< 3 fold
same,difference between ASY*-FITC and control peptides on binding to Q-hTERT cells,[2],No difference
same,fluorescence signal of control peptides,[3],Significantly less signal
GGGAGGGAGGGK-FITC,mean intensity of controls lower than that for ASY*-FITC,[1],< 3 fold
same,difference between ASY*-FITC and control peptides on binding to Q-hTERT cells,[2],No difference
same,fluorescence signal of control peptides,[3],Significantly less signal
γ-glutamyl hydroxymethyl rhodamine green,time to fluorescence activation,[4],~ 1 minute
MNDPIPQ-GGGSK-FITC,mean intensity of controls lower than that for ASY*-FITC,[1],< 3 fold
same,difference between ASY*-FITC and control peptides on binding to Q-hTERT cells,[2],No difference
same,fluorescence signal of control peptides,[3],Significantly less signal
ASYNYDA [ASY*-FITC],peak emission,[5],519 nm
same,purity on HPLC at end of stability testing,"[6]; 36 months, initial 97%",95%
same,change in purity on HPLC,[6]; over 36 months (97% to 95%),~ 2%
same,Kd,[7],32 nM
same,apparent association rate constant (k),[8],0.2 min⁻¹
same,binding on flow cytometry (in words),[1]; compared with control peptides,stronger binding to the adenocarcinoma cells
same,difference between ASY*-FITC and control peptides on binding to Q-hTERT cells,[2],No difference
same,"binding to plasma membrane (confocal), H460",[9],binding of ASY*-FITC to the plasma membrane
same,"binding to plasma membrane (confocal), FLO1",[10],binding of ASY*-FITC to the plasma membrane; also recorded: specific binding
same,"binding to plasma membrane (confocal), OE33",[11],binding of ASY*-FITC to the plasma membrane; also recorded: specific binding
same,"binding to plasma membrane (confocal), OE19",[12],binding of ASY*-FITC to the plasma membrane; also recorded: specific binding
same,binding to Q-hTERT cells,[13],did not bind to Q-hTERT cells
same,mean fluorescence intensities for HGD and EAC versus non-dysplastic BE and squamous,[14],significantly greater than non-dysplastic BE and squamous
same,greater fluorescence intensity for HGD/EAC (neoplasia) than for BE and squamous,"[15]; 25 human subjects, topical 5 ml of 100 μM, 5 min incubation",3.8 fold
same,"in vivo binding, HGD and EAC","[15]; HGD and EAC crypts, confocal endomicroscopy",specific peptide binding to neoplastic crypts
same,specificity for HGD/EAC,"[15]; T/B ratio threshold 4.2, 95% CI: 85%–100%, 25 human subjects",97%
same,"in vivo binding, squamous epithelium","[15]; normal squamous epithelium, confocal endomicroscopy",no peptide binding
same,onset of binding,[15]; topical administration,~ 5 minutes
same,mean post/pre-EMR WBC ratio at 24 hours,[16],1.7±0.4
same,post/pre-EMR WBC ratio without peptide compared with peptide and EMR,[16],not significantly different
same,mean WBC count ratio by day 5,"[17]; 14 out of 21 patients with leukocytosis resolved, SD, P<0.01, Mann Whitney test",1.1±0.2
same,mean white blood cell (WBC) count at 24 hours,"[17]; 21 patients with EMR, baseline 7.0×10^3, P<0.01, unpaired t-test, transient",11.1×10^3
same,safety of topical application (in words),"[17]; BE patients, topical",safe and effective
same,patients with leukocytosis resolved by day 5,"[17]; after EMR with peptide, remaining 7 patients after day 5",14 out of 21
same,urinalyses,"[17]; all 25 patients, baseline and post-procedure",within normal limits
same,relation of adverse events to the peptide,"[17]; all adverse events, clinical study",unlikely to have been related to the peptide
same,toxicity attributed to the peptide,[17]; animal and patient studies,No toxicity was attributed to the peptide
GGGAGGGAGGGK,inhibition of ASY*-FITC binding (fluorescence intensity),[18],No significant reduction in fluorescence intensity
ASYNYDA [ASYNYDA phage],greater binding for H460 than for Q-hTERT cells,[19]; H460 vs Q-hTERT BE cells,5.3 fold
same,greater binding for H460 cells in comparison to wild-type (WT)-phage,[19]; vs WT-phage (no peptides expressed),> 10 fold
"O=C1OC2(c3ccc(O)cc3Oc3cc(O)ccc32)c2ccc(N=C=S)cc21 [FITC, reference compound]",peak emission,[5],519 nm
